Measurements reported in ChEMBL document CHEMBL3870334, “Synthesis, anticancer, and docking studies of salicyl-hydrazone analogues: A novel series of small potent tropomyosin receptor kinase A inhibitors” (Bioorg Med Chem, 2017).
pIC50: −log10 of the molar value.

Columns and labels:
[1] = target: T1, High affinity nerve growth factor receptor (Homo sapiens, UniProt P04629); assay: Inhibition of human N- terminal GST-tagged TrkA cytoplasmic domain (436 to 790 residues) expressed in baculovirus infected sf21 cells at 1 uM using biotinylated peptide substrate incubated for 15 mins followed by addition of ATP measured after 30 mins by TR-FRET assay relative to control
Target sequence in this assay (P04629 33-796 limits assumed): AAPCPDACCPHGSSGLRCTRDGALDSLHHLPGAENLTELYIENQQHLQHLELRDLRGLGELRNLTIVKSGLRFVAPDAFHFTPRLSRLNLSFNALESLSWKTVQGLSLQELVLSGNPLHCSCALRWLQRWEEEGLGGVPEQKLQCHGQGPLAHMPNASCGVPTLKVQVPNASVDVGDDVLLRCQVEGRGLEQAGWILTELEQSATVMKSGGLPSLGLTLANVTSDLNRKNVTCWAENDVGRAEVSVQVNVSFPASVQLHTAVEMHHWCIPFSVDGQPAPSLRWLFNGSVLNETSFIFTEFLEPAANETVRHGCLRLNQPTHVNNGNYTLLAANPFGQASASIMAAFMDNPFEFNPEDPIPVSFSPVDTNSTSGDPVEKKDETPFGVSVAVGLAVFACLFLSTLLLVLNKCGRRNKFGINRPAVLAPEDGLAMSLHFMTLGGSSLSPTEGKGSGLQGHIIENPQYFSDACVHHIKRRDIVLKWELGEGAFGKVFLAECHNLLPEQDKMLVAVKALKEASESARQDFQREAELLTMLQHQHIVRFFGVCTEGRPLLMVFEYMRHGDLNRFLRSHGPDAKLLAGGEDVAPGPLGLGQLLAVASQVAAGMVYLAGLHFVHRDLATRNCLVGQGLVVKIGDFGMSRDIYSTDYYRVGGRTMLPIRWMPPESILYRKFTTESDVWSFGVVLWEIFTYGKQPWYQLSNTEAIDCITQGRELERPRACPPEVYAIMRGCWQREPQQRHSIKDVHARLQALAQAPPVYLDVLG

[2] = Cytotoxicity against human SK-MEL-2 cells assessed as reduction in cell proliferation measured after 48 hrs by SRB assay; assay type: functional, cell-based; conditions: SK-MEL-2, 48 h
Summary of the method: (§1)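 SRB assay of net cell proliferation after continuous 48 h exposure to test compound. Inhibition is expressed as a percentage of non-treated controls. Samples were run in triplicate, and the mean IC50 (concentration giving 50% inhibition of proliferation) was calculated. Doxorubicin served as positive control.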

[3] = Cytotoxicity against human HCT15 cells assessed as reduction in cell proliferation measured after 48 hrs by SRB assay; assay type: functional, cell-based; conditions: HCT-15, 48 h; summary of the method: as §1
[4] = Cytotoxicity against human MIAPaCa2 cells assessed as reduction in cell proliferation measured after 48 hrs by SRB assay; assay type: functional, cell-based; conditions: MIA PaCa-2, 48 h; summary of the method: as §1
[5] = Cytotoxicity against human A549 cells assessed as reduction in cell proliferation measured after 48 hrs by SRB assay; assay type: functional, cell-based; conditions: A549, 48 h; summary of the method: as §1
[6] = Cytotoxicity against human SKOV3 cells assessed as reduction in cell proliferation measured after 48 hrs by SRB assay; assay type: functional, cell-based; conditions: SK-OV-3, 48 h; summary of the method: as §1
[7] = target: T1, High affinity nerve growth factor receptor; assay: Inhibition of human N- terminal GST-tagged TrkA cytoplasmic domain (436 to 790 residues) expressed in baculovirus infected sf21 cells using biotinylated peptide substrate incubated for 15 mins followed by addition of ATP measured after 30 mins by TR-FRET assay
Target sequence in this assay (P04629 whole entry, the tested form may be a part): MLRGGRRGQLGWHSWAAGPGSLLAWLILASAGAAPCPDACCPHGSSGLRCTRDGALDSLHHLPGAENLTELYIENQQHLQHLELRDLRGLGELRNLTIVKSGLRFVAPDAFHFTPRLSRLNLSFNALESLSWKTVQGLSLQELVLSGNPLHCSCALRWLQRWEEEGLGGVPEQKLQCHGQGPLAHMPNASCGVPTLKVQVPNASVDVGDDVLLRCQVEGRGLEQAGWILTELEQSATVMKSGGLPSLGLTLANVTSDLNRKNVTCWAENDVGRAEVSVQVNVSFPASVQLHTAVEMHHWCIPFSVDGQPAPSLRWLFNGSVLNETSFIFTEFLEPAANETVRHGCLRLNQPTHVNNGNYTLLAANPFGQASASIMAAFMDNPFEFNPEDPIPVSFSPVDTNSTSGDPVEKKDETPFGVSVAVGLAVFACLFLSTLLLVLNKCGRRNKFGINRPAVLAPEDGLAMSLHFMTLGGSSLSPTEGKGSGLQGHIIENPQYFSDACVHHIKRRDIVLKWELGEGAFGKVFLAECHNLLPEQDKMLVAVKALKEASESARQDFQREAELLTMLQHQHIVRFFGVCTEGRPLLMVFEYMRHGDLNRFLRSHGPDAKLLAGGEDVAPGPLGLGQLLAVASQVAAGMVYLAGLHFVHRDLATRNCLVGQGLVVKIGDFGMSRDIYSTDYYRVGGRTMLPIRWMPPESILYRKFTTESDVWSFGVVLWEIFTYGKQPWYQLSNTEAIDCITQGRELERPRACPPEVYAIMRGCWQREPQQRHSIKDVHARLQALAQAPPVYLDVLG

[8] = target: T1, High affinity nerve growth factor receptor; assay: Inhibition of TrkA (unknown origin) by ELISA
Target sequence in this assay (P04629 whole entry, the tested form may be a part): as above

[9] = target: T1, High affinity nerve growth factor receptor; assay: Inhibition of TrkA (unknown origin)
Summary of the method: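 Purified TrkA, biotinylated substrate peptide and inhibitor were preincubated 15 min at 25°C, then 100 µM ATP was added. After 30 min, Eu-cryptate anti-phosphotyrosine antibody (1 µM) and streptavidin-XL665 (125 nM) were added for 1 h. HTRF read at 320 nm excitation, 620/665 nm emission ratio. IC50 from % inhibition across 12 serial dilutions (0.03~10000 nM).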
Target sequence in this assay (P04629 whole entry, the tested form may be a part): as above

[10] = target: T1, High affinity nerve growth factor receptor; assay: Inhibition of human TrkA expressed in human U2OS cells assessed as inhibition of NGF-induced response measured after 1 hr by beta-galactosidase assay; assay type: cell-based
Target sequence in this assay (P04629 whole entry, the tested form may be a part): as above

| inhibition [1] | pIC50 [7] | pIC50 [8] | pIC50 [9] | pIC50 [10] | Compound | pIC50 [2] | pIC50 [3] | pIC50 [4] | pIC50 [5] | pIC50 [6] |
| --- | --- | --- | --- | --- | --- | --- | --- | --- | --- | --- |
| – | – | 8.70 | – | – | CC1(C)C[C@H](c2cc(F)ccc2F)N(c2ccn3ncc(NC(=O)c4cnccn4)c3n2)C1 | – | – | – | – | – |
| – | – | – | 7.57 | – | COc1ccccc1/C=C/C(=O)Nc1nc(N)n(-c2ccccc2)n1 | – | – | – | – | – |
| – | – | – | 7.70 | – | Nc1ccc(Cc2cccc(NC(=O)N3CCN(c4ccccc4)C3=O)c2)cn1 | – | – | – | – | – |
| – | – | – | – | 7.89 | CCc1ncc(C(=O)C2CC([C@@H](C)CO)c3ncncc32)cc1NC(=O)Cc1ccc(C(F)(F)F)cc1 (some centres not stated) | – | – | – | – | – |
| – | – | – | – | 7.32 | COc1ncc(C(=O)C2CC(C(C)C)c3ncncc32)cc1NC(=O)Nc1cc(Cl)cc(Cl)c1 (configuration not stated) | – | – | – | – | – |
| – | – | – | 6.52 | – | Oc1ccc(Nc2nc(-c3ccccc3O)nc3ccccc23)cc1 | – | – | – | – | – |
| 7.61% | – | – | – | – | COc1ccc(/C=N/NC(=O)c2ccccc2O)c(OC)c1 | 4.71 | 4.59 | 4.95 | 4.50 | 4.84 |

More lines, now with the values behind:

| Compound | inhibition [1] | pIC50 [7] | pIC50 [8] | pIC50 [9] | pIC50 [10] | pIC50 [2] | pIC50 [3] | pIC50 [4] | pIC50 [5] | pIC50 [6] |
| --- | --- | --- | --- | --- | --- | --- | --- | --- | --- | --- |
| Cn1cc(/C=C2\C(=O)Nc3cccnc32)c2ccccc21 | > 99% | – | – | – | – | – | – | – | – | – |
| COc1ccc(/C=N/NC(=O)c2ccccc2O)cc1 | – | – | – | – | – | 4.82 | 4.55 | 5.06 | 4.89 | 4.84 |
| O=C(N/N=C/c1ccc(O)c(O)c1O)c1ccccc1O | 90.9% | 6.42 | – | – | – | 5.74 | 5.43 | 5.66 | 5.15 | 5.71 |
| CN(C)c1ccc(/C=N/NC(=O)c2ccccc2O)cc1 | – | – | – | – | – | 4.71 | 4.42 | 4.68 | 4.67 | 4.73 |
| O=C(N/N=C/c1ccc(O)cc1)c1ccccc1O | 20.6% | – | – | – | – | 5.26 | 5.07 | 5.93 | 5.54 | 5.04 |
| O=C(N/N=C/c1ccccc1)c1ccccc1O | – | – | – | – | – | 5.01 | 4.67 | 5.61 | 5.56 | 5.23 |
| O=C(N/N=C/c1ccc(O)c(O)c1)c1ccccc1O | 92.9% | 5.59 | – | – | – | 5.05 | 5.00 | 5.32 | 5.50 | 5.04 |
| O=C(N/N=C/c1ccc([N+](=O)[O-])cc1)c1ccccc1O | – | – | – | – | – | 5.03 | 4.64 | 5.17 | 5.06 | 5.06 |
| O=C(N/N=C/c1ccccc1[N+](=O)[O-])c1ccccc1O | – | – | – | – | – | 4.71 | 4.46 | 4.85 | 4.64 | 4.71 |
| O=C(N/N=C/c1ccc(Cl)cc1)c1ccccc1O | 6.92% | – | – | – | – | 4.85 | 4.68 | 5.14 | 4.65 | 5.01 |
| Cc1ccc(/C=N/NC(=O)c2ccccc2O)cc1 | 3.7% | – | – | – | – | 4.88 | 4.57 | 5.35 | 5.17 | 5.01 |
| COc1cccc2c1C(=O)c1c(O)c3c(c(O)c1C2=O)C[C@@](O)(C(=O)CO)C[C@@H]3O[C@H]1C[C@H](N)[C@H](O)[C@H](C)O1 [DOXORUBICIN] | – | – | – | – | – | 9.00 | 6.06 | 7.31 | 7.68 | 7.13 |
| O=C(N/N=C/c1ccc(O)cc1O)c1ccccc1O | 92.4% | 6.64 | – | – | – | 5.84 | 6.05 | 6.32 | 5.61 | 6.06 |
